In ChEMBL document CHEMBL4041521, “3-Aroylindoles display antitumor activity in vitro and in vivo: Effects of N1-substituents on biological activity” (Eur J Med Chem, 2017):
Active and inactive are the calls of the source. The calls are words filed in the database; no cut-off is given here.

Experiments:
[1] = species on record: Homo sapiens; assay: Inhibition of HDAC in human PC3 cells assessed as increase in alpha-tubulin acetylation at 0.01 to 10 uM by Western blot analysis; type: cell-based
Outline: (§1)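 PC3 prostate cancer cells treated, then lysed in 20 mM Tris-HCl pH 7.5 with 150 mM NaCl, EDTA/EGTA, phosphatase and protease inhibitors, 0.1% Triton X-100. Lysates spun 13,000 rpm for 30 min, then immunoblotted for acetylated α-tubulin and acetylated histone H3.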

[2] = test system: RPMI-8226; assay: Antitumor activity against human RPMI8226 cells xenografted in ip dosed athymic nude mouse assessed as tumor growth inhibition administered once daily measured twice per week; type: functional, organism-based
Outline: (§2)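 Male athymic nude mice (5–6 wk) implanted s.c. with 1 × 10⁷ RPMI-8226 myeloma cells; randomized by tumor size at ~150–350 mm³. Daily i.p. injection, vehicle 5% DMSO + 5% Cremophor in D5W. Tumor volume by calipers twice weekly as (length × width²)/2; %TGI derived from treated vs control volume ratios at time t and time 0.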

[3] = species on record: Homo sapiens; assay: Inhibition of HDAC in human PC3 cells assessed as increase in alpha-tubulin acetylation by Western blot analysis; type: cell-based; outline: as §1
[4] = test system: RPMI-8226; assay: Antitumor activity against human RPMI8226 cells xenografted in athymic nude mouse assessed as tumor growth inhibition at 50 mg/kg, ip qd measured twice per week relative to control; type: functional; details: RPMI-8226, ip, read-out: TGI; outline: as §2
[5] = test system: Mus musculus; assay: Toxicity in human PC3 cells xenografted in athymic nude mouse assessed as body weight loss at 100 to 200 mg/kg, po qd administered daily measured daily during first week followed by twice per week; type: organism-based; details: in vivo
Outline: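 PC3 xenograft nude mice (male, 5–6 wk) given daily oral drug in 5% DMSO + 5% Cremophor in D5W. Body weight recorded daily in week one, then twice weekly, compared with vehicle group.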

[6] = test system: PC-3; assay: Antitumor activity against human PC3 cells xenografted in athymic nude mouse assessed as tumor growth inhibition at 100 mg/kg, po qd administered daily measured twice per week relative to control; type: functional; details: PC-3, po, read-out: TGI
Outline: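 Male athymic nude mice (5–6 wk) given 1 × 10⁷ PC3 cells s.c.; randomized by tumor size at ~150–350 mm³. Oral dosing daily, vehicle 5% DMSO + 5% Cremophor in D5W. Caliper volumes twice weekly, (length × width²)/2; %TGI = {1-[(Tt/T0)/(Ct/C0)]/1-[C0/Ct]}*100 against vehicle controls.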

[7] = test system: Mus musculus; assay: Toxicity in human RPMI8226 cells xenografted in athymic nude mouse assessed as body weight loss at 50 to 100 mg/kg, ip qd measured daily during first week followed by twice per week; type: organism-based; details: in vivo
Outline: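 RPMI-8226 xenograft nude mice (male, 5–6 wk) dosed i.p. daily in 5% DMSO + 5% Cremophor in D5W. Body weight measured daily for the first week, then twice weekly.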

Row | Compound | inhibition [1] | TGI [2] | alpha-tubulin acetylation increase [3] | inhibition in vivo at 50 mg/kg [4] [%] | Activity [5] | inhibition in vivo at 100 mg/kg [6] [%] | Activity [7]
1 | COc1ccc2c(C(=O)c3cc(OC)c(OC)c(OC)c3)cn(S(=O)(=O)c3cccc(/C=C/C(=O)NO)c3)c2c1 | Active | – | – | – | – | – | –
2 | COc1ccc2c(C(=O)c3cc(OC)c(OC)c(OC)c3)cn(Cc3ccc(C(=O)NO)cc3)c2c1 | – | Dose-dependent effect | Dose-dependent effect | 35.8 | Non-Toxic | 24.8 | Non-Toxic
